# Results as given in ChEMBL document CHEMBL1759862, “Tricyclic compounds containing nonenolizable cyano enones. A novel class of highly potent anti-inflammatory and cytoprotective agents” (J Med Chem, 2011).
# pIC50: −log10 of the molar value. Where “and” joins values, the source holds several entries; their conditions need not be identical. Equal values may be shown once. Calls of active or inactive are those of the source. The calls are words filed in the database; no cut-off is given here.
# Legend:
# [1] = Antiinflammatory activity in CD-1 mouse Macrophage assessed as inhibition of IFN-gamma induced NO production after 48 hrs by Griess reaction; assay type: functional, cell-based
# [2] = tested on: RAW264.7; assay: Antiinflammatory activity in mouse RAW264.7 cells assessed as inhibition of IFN-gamma induced NO production after 24 hrs by Griess reaction; assay type: functional, cell-based
# How it was run: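 RAW 264.7 cells exposed to serial concentrations of compound together with IFN-γ (10 ng/mL) for 24 h; NO in supernatants quantified by Griess reaction. IC50 tested over 0.1 pM to 10 μM in 10-fold steps; values averaged from two separate experiments.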
# [3] = tested on: Liver; assay: Antitumor activity against aflatoxin B1-induced tumorigenesis in F344 rat liver assessed as reduction in tumor burden at 0.3 umol/kg administered via gavage relative to control; assay type: functional; set-up: scale not given: the % may be the effect or the level left
# How it was run: (§1)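 Short-term rat model of liver tumorigenesis induced with aflatoxin B1. Test agent was given at 0.3 to 60 μmol/kg. Preneoplastic foci were scored in liver, and tumor burden was expressed against the AFB1-treated positive control group.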
# [4] = tested on: Liver; assay: Antitumor activity against aflatoxin B1-induced tumorigenesis in F344 rat liver assessed as reduction in tumor burden at 10 umol/kg administered via gavage relative to control; assay type: functional; set-up: scale not given: the % may be the effect or the level left; how it was run: as §1
# [5] = tested on: Macrophage; assay: Ratio of CDDO IC50 to compound IC50 for inhibition of IFN-gamma induced NO production in mouse macrophages; assay type: functional
# [6] = tested on: RAW264.7; assay: Ratio of CDDO IC50 to compound IC50 for inhibition of IFN-gamma induced NO production in mouse RAW264.7 cells; assay type: functional
# How it was run: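 RAW 264.7 cells were co-treated with compound (0.1 pM to 10 μM, 10-fold dilutions) and IFN-γ 10 ng/mL for 24 h. Nitric oxide in supernatants was measured by the Griess reaction. IC50 is the mean of two separate experiments, and the ratio is taken against CDDO's IC50.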
# [7] = tested on: Rattus norvegicus; assay: Toxicity in F344 rat assessed as growth rate at 0.3 to 60 umol administered via gavage; assay type: organism-based; conditions: in vivo, po
# How it was run: (§2)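 Tolerability was checked in rats in the aflatoxin B1 short-term hepatic tumorigenesis study, dosed at 0.3 to 60 μmol/kg. Growth rate and final body weight were compared with controls not given AFB1.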
# [8] = tested on: Rattus norvegicus; assay: Toxicity in F344 rat assessed as effect on body weight at 0.3 to 60 umol administered via gavage; assay type: organism-based; conditions: in vivo, po; how it was run: as §2
# [9] = target: NAD(P)H dehydrogenase [quinone] 1 (Mus musculus) (UniProt Q64669); assay: Induction of NQO1 activity in mouse Hepa-1c1c7 cells after 48 hrs; assay type: cell-based
# Sequence of NAD(P)H dehydrogenase [quinone] 1 (Mus musculus) (Q64669 whole entry): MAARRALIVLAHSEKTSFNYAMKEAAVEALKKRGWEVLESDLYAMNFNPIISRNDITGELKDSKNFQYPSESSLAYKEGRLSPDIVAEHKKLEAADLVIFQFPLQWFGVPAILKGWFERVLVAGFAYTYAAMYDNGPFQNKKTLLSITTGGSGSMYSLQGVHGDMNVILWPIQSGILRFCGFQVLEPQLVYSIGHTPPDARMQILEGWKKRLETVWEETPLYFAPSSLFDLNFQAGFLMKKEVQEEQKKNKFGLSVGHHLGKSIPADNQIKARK
# [10] = tested on: RAW264.7; assay: Inhibition of IFN-gamma induced iNOS expression in mouse RAW264.7 cells at 300 nM after 24 hrs by Western blotting; assay type: functional, cell-based
# [11] = tested on: RAW264.7; assay: Induction of HO-1 expression in mouse RAW264.7 cells at 300 nM after 6 hrs by Western blotting; assay type: functional, cell-based
# How it was run: (§3)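 RAW cells treated with compound for 6 h (30–300 nM range); HO-1 detected in total cell lysates by Western blot.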
# [12] = tested on: Liver; assay: Induction of HO-1 expression in CD-1 mouse liver at 1 umol administered via gavage measured after 6 hrs by Western blotting; assay type: functional, tissue-based
# [13] = tested on: Macrophage; assay: Antiinflammatory activity in CD-1 mouse Macrophage assessed as inhibition of IFN-gamma induced NO production after 48 hrs by Griess reaction in presence of glucocorticoid antagonist mifepristone; assay type: functional, cell-based
# [14] = tested on: RAW264.7; assay: Inhibition of IFN-gamma induced iNOS expression in mouse RAW264.7 cells at 30 nM after 24 hrs by Western blotting; assay type: functional, cell-based
# [15] = tested on: RAW264.7; assay: Induction of HO-1 expression in mouse RAW264.7 cells at 30 nM after 6 hrs by Western blotting; assay type: functional, cell-based; how it was run: as §3
# [16] = tested on: RAW264.7; assay: Induction of HO-1 expression in mouse RAW264.7 cells at 10 nM after 6 hrs by Western blotting; assay type: functional, cell-based
# How it was run: (§4)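 RAW 264.7 macrophages were exposed to compound at 10–100 nM for 6 h. HO-1 protein was detected by Western blot of total cell lysates.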
# [17] = tested on: RAW264.7; assay: Induction of HO-1 expression in mouse RAW264.7 cells at 100 nM after 6 hrs by Western blotting; assay type: functional, cell-based; how it was run: as §4
# [18] = tested on: Stomach; assay: Induction of HO-1 expression in CD-1 mouse stomach at 1 umol administered via gavage measured after 6 hrs by Western blotting; assay type: functional, tissue-based
# How it was run: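 Male CD-1 mice, three per group, received 1 μmol of compound in DMSO by gavage. Stomachs were harvested 6 h later, and HO-1 was detected by Western blot of tissue.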
# [19] = tested on: Liver; assay: Antitumor activity against aflatoxin B1-induced tumorigenesis in F344 rat liver assessed as reduction in tumor burden at 30 umol/kg administered via gavage; assay type: functional, tissue-based; how it was run: as §1
# [20] = tested on: Liver; assay: Antitumor activity against aflatoxin B1-induced tumorigenesis in F344 rat liver assessed as reduction in tumor burden at 60 umol/kg administered via gavage; assay type: functional, tissue-based; how it was run: as §1
# [21] = tested on: Liver; assay: Antitumor activity against aflatoxin B1-induced tumorigenesis in F344 rat liver assessed as inhibition of preneoplastic foci formation administered via gavage; assay type: functional, tissue-based; how it was run: as §1
# [22] = Cytotoxicity against CD-1 mouse macrophages at 10 uM; assay type: cell-based; conditions: macrophage
SMILES,CD [9] [nM],Activity [11],Activity [12],Activity [16],Activity [17],Activity [18],"pIC50 ([2]; Mus musculus, RAW264.7, 24 h)",also measured
C#C[C@]12C=C(C#N)C(=O)C=C1[C@@]1(C)C=C(C#N)C(=O)C(C)(C)[C@@H]1CC2 (racemic) [listing 1 of 2 here],–,–,–,–,–,–,–,"pIC50 ([1]; Mus musculus, CD-1, Macrophage, 48 h): 10.25; pIC50 ([2]; raw264.7): 9.00; Activity [3]: 90%; Activity [4]: 99%; Ratio [5]: 80; Ratio [6]: 20; Activity [7]: Non-toxic; Activity [8]: Non-toxic"
CC1(C)C(=O)C(C#N)=C[C@]2(C)C3=CC(=O)C(C#N)=C[C@]3(C)CC[C@@H]12 (racemic),18,Active,Active,–,–,–,–,inhibition [10]: Active; inhibition [13]: Active
C#C[C@]12C=C(C#N)C(=O)C=C1[C@@]1(C)C=C(C#N)C(=O)C(C)(C)[C@@H]1CC2 (racemic) [listing 2 of 2 here],0.9,Active,–,Active,Active,Active,–,inhibition [14]: Active; Activity [15]: Active; Activity [19]: Active; Activity [20]: Active; inhibition [21]: Dose-dependent effect
C#C[C@@]12C=C(C#N)C(=O)C=C1[C@]1(C)C=C(C#N)C(=O)C(C)(C)[C@H]1CC2,0.9,–,–,Active,Active,–,9.00,–
CC1(C)CC[C@]2(C(=O)O)CC[C@]3(C)[C@H](C(=O)C=C4[C@@]5(C)C=C(C#N)C(=O)C(C)(C)[C@@H]5CC[C@]43C)[C@@H]2C1 [BARDOXOLONE],2.3,–,inactive,–,–,inactive,7.77,pIC50 ([1]; macrophage): 8.37 and 9.30; Activity [22]: Non-toxic
CC1(C)C(=O)C(C#N)=C[C@]2(C)C3=CC(=O)C(C#N)=C[C@]3(C#C[Si](C)(C)C)CC[C@@H]12 (racemic),3.5,Active,–,Active,Active,–,–,inhibition [14]: Active; Activity [15]: Active
CC1(C)C(=O)C(C#N)=C[C@@]2(C)C3=CC(=O)C(C#N)=C[C@@]3(C#C[Si](C)(C)C)CC[C@H]12,2.3,–,–,Active,Active,–,8.70,–
CC1(C)CC[C@]2(C(=O)n3ccnc3)CC[C@]3(C)[C@H](C(=O)C=C4[C@@]5(C)C=C(C#N)C(=O)C(C)(C)[C@@H]5CC[C@]43C)[C@@H]2C1,3.3,–,Active,–,–,Active,9.00,Activity [4]: 99%; Activity [7]: Non-toxic; Activity [8]: Non-toxic
